Laboratory results as given in ChEMBL document CHEMBL1127345, “Synthesis, binding properties, and 18F labeling of fluorocarazolol, a high-affinity beta-adrenergic receptor antagonist” (J Med Chem, 1994).

Assays:
[1] = system: Mus musculus; experiment: The in vivo tissue distribution of mouse brain without Propranolol preadministration in 20 min, value was fractional dose per fractional body weight of the organ
[2] = system: Mus musculus; experiment: The in vivo tissue distribution of mouse liver with Propranolol preadministration in 120 min, value was fractional dose per fractional body weight of the organ; assay type: ADME, organism-based; conditions: 2 h
Summary of the method: (§1)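 Male CF-1 mice (25–30 g), anesthetised with 2 mg sodium pentobarbital ip 30 min before tracer. Where blocked, propranolol iv via tail vein (0.1 mL of […]; […]) about 30 min before tracer. Tracer given by tail vein, 0.1 mL at 1–2 mCi/mL. Mice killed by cervical dislocation at set times, organs weighed and counted. %ID/g × body weight/100 gives unitless uptake. Heart, brain, blood, lung, kidney, liver and bone n=5; average ± SD.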

[3] = The in vivo tissue distribution of mouse kidney without Propranolol preadministration in 180 min, value was fractional dose per fractional body weight of the organ; conditions: 3 h
[4] = system: Mus musculus; experiment: The in vivo tissue distribution of mouse liver with Propranolol administration after 120 min, value was fractional dose per fractional body weight of the organ; assay type: ADME, organism-based; conditions: 2 h
Summary of the method: as §1

[5] = system: Mus musculus; experiment: The in vivo tissue distribution of mouse heart with Propranolol preadministration in 10 min, value was fractional dose per fractional body weight of the organ; assay type: ADME, organism-based
Summary of the method: as §1

[6] = system: Mus musculus; experiment: The in vivo tissue distribution of mouse lung with Propranolol administration after 120 min, value was fractional dose per fractional body weight of the organ; assay type: ADME, organism-based; conditions: 2 h
Summary of the method: (§2)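 Male CF-1 mice (25–30 g) anaesthetised with 2 mg sodium pentobarbital ip; blocked group given 0.1 mL of […] propranolol iv via tail vein (200 μg, 6.6 mg/kg), tracer 30 min later. 0.1 mL of 1–2 mCi/mL [18F]-labelled enantiomer iv via tail vein; killed by cervical dislocation, organs weighed and counted against weighed standards. %ID/g × body weight/100 gives unitless uptake; five mice per point (heart, blood, lung, kidney, liver, bone); mean ± SD.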

[7] = system: Mus musculus; experiment: The in vivo tissue distribution of mouse liver without Propranolol preadministration in 40 min, value was fractional dose per fractional body weight of the organ
[8] = system: Mus musculus; experiment: The in vivo tissue distribution of mouse bone with Propranolol administration after 60 min, value was fractional dose per fractional body weight of the organ; assay type: ADME, organism-based, Bone element; conditions: 1 h
Summary of the method: as §1

[9] = system: Mus musculus; experiment: The in vivo tissue distribution of mouse blood with Propranolol administration after 90 min, value was fractional dose per fractional body weight of the organ; assay type: ADME, organism-based; conditions: 1.5 h
Summary of the method: as §2

[10] = system: Mus musculus; experiment: The in vivo tissue distribution of mouse liver without Propranolol preadministration in 10 min, value was fractional dose per fractional body weight of the organ
[11] = system: Mus musculus; experiment: The in vivo tissue distribution of mouse brain with Propranolol administration after 90 min, value was fractional dose per fractional body weight of the organ; assay type: ADME, organism-based; conditions: 1.5 h
Summary of the method: as §1

[12] = system: Mus musculus; experiment: The in vivo tissue distribution of mouse lung with Propranolol administration after 60 min, value was fractional dose per fractional body weight of the organ; assay type: ADME, organism-based; conditions: 1 h
Summary of the method: as §1

[13] = system: Mus musculus; experiment: The in vivo tissue distribution of mouse kidney without Propranolol preadministration in 90 min, value was fractional dose per fractional body weight of the organ; conditions: 1.5 h
[14] = system: Mus musculus; experiment: The in vivo tissue distribution of mouse blood with Propranolol preadministration in 10 min, value was fractional dose per fractional body weight of the organ; assay type: ADME, organism-based
Summary of the method: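 Male CF-1 mice, 25–30 g, anesthetized with 2 mg sodium pentobarbital ip. Propranolol pretreatment was 0.1 mL of 1 mg/mL iv by tail vein. About 30 min later, 0.1 mL of 1–2 mCi/mL [18F]tracer was given by tail vein. Mice were killed by cervical dislocation at set times. Organs were weighed and counted against weighed dose standards. %ID/g × body weight/100 gave fractional dose per fractional body weight. Blood and heart n=5.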

[15] = system: Mus musculus; experiment: The in vivo tissue distribution of mouse brain with Propranolol administration after 120 min, value was fractional dose per fractional body weight of the organ; assay type: ADME, organism-based; conditions: 2 h
Summary of the method: (§3)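 Male CF-1 mice (25–30 g), given 2 mg sodium pentobarbital ip 30 min before tracer. Blocked groups received propranolol iv by tail vein, 0.1 mL of 1 mg/mL. About 30 min later, 0.1 mL of [18F]tracer (1–2 mCi/mL) was injected by tail vein. Mice were killed by cervical dislocation at set times, and organs were weighed and counted. Uptake is %ID/g × body weight/100, average ± SD; n=5 for heart, brain, blood, lung, kidney, liver and bone.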

[16] = system: Mus musculus; experiment: The in vivo tissue distribution of mouse blood without Propranolol preadministration in 40 min, value was fractional dose per fractional body weight of the organ
[17] = system: Mus musculus; experiment: The in vivo tissue distribution of mouse bone with Propranolol administration after 10 min, value was fractional dose per fractional body weight of the organ; assay type: ADME, organism-based, Bone element
Summary of the method: as §1

[18] = system: Mus musculus; experiment: The in vivo tissue distribution of mouse brain without Propranolol preadministration in 40 min, value was fractional dose per fractional body weight of the organ
[19] = system: Mus musculus; experiment: The in vivo tissue distribution of mouse lung with Propranolol administration after 20 min, value was fractional dose per fractional body weight of the organ; assay type: ADME, organism-based
Summary of the method: as §3

[20] = system: Mus musculus; experiment: The in vivo tissue distribution of mouse bone without Propranolol preadministration in 180 min, value was fractional dose per fractional body weight of the organ; conditions: 3 h
[21] = system: Mus musculus; experiment: The in vivo tissue distribution of mouse blood without Propranolol preadministration in 180 min, value was fractional dose per fractional body weight of the organ; conditions: 3 h
[22] = system: Mus musculus; experiment: The in vivo tissue distribution of mouse brain without Propranolol preadministration in 180 min, value was fractional dose per fractional body weight of the organ; conditions: 3 h
[23] = system: Mus musculus; experiment: The in vivo tissue distribution of mouse kidney without Propranolol preadministration in 60 min, value was fractional dose per fractional body weight of the organ; conditions: 1 h
[24] = system: Mus musculus; experiment: The in vivo tissue distribution of mouse blood with Propranolol administration after 60 min, value was fractional dose per fractional body weight of the organ; assay type: ADME, organism-based; conditions: 1 h
Summary of the method: as §1

[25] = system: Mus musculus; experiment: The in vivo tissue distribution of mouse brain with Propranolol administration after 20 min, value was fractional dose per fractional body weight of the organ; assay type: ADME, organism-based
Summary of the method: as §1

[26] = system: Mus musculus; experiment: The in vivo tissue distribution of mouse bone with Propranolol administration after 20 min, value was fractional dose per fractional body weight of the organ; assay type: ADME, organism-based, Bone element
Summary of the method: as §2

[27] = system: Mus musculus; experiment: The in vivo tissue distribution of mouse heart without Propranolol preadministration in 60 min, value was fractional dose per fractional body weight of the organ; conditions: 1 h
[28] = system: Mus musculus; experiment: The in vivo tissue distribution of mouse blood with Propranolol administration after 180 min, value was fractional dose per fractional body weight of the organ; assay type: ADME, organism-based; conditions: 3 h
Summary of the method: as §3

[29] = system: Mus musculus; experiment: The in vivo tissue distribution of mouse blood with Propranolol administration after 40 min, value was fractional dose per fractional body weight of the organ; assay type: ADME, organism-based
Summary of the method: as §1

[30] = system: Mus musculus; experiment: The in vivo tissue distribution of mouse liver without Propranolol preadministration in 180 min, value was fractional dose per fractional body weight of the organ; conditions: 3 h

CC(C[18F])NC[C@H](O)COc1cccc2[nH]c3ccccc3c12 (stereo not given in full)
Dose/organ [1]: 0.95
Dose/organ [2]: 0.96
Dose/organ [3]: 0.71
Dose/organ [4]: 0.66
Dose/organ [5]: 1.1
Dose/organ [6]: 0.52
Dose/organ [7]: 1.7
Dose/organ [8]: 1.1
Dose/organ [9]: 0.34
Dose/organ [10]: 3.55
Dose/organ [11]: 0.38
Dose/organ [12]: 1.1
Dose/organ [13]: 1.33
Dose/organ [14]: 0.56
Dose/organ [15]: 0.11
Dose/organ [16]: 0.69
Dose/organ [17]: 0.72
Dose/organ [18]: 1.09
Dose/organ [19]: 3.26
Dose/organ [20]: 1.9
Dose/organ [21]: 0.43
Dose/organ [22]: 0.67
Dose/organ [23]: 1.39
Dose/organ [24]: 0.25
Dose/organ [25]: 0.78
Dose/organ [26]: 0.86
Dose/organ [27]: 0.61
Dose/organ [28]: 0.15
Dose/organ [29]: 0.35
Dose/organ [30]: 0.88

CC(C[18F])NC[C@@H](O)COc1cccc2[nH]c3ccccc3c12 (stereo not given in full)
Dose/organ [1]: 0.66
Dose/organ [2]: 0.94
Dose/organ [3]: 0.67
Dose/organ [4]: 0.94
Dose/organ [5]: 0.93
Dose/organ [6]: 0.45
Dose/organ [7]: 3
Dose/organ [8]: 1.15
Dose/organ [9]: 0.47
Dose/organ [10]: 3.08
Dose/organ [11]: 0.42
Dose/organ [12]: 1.23
Dose/organ [13]: 1.5
Dose/organ [14]: 0.57
Dose/organ [15]: 0.12
Dose/organ [16]: 0.63
Dose/organ [17]: 0.67
Dose/organ [18]: 0.73
Dose/organ [19]: 3.87
Dose/organ [20]: 1.25
Dose/organ [21]: 0.17
Dose/organ [22]: 0.08
Dose/organ [23]: 2.63
Dose/organ [24]: 0.63
Dose/organ [25]: 1.22
Dose/organ [26]: 0.77
Dose/organ [27]: 0.56
Dose/organ [28]: 0.09
Dose/organ [29]: 0.57
Dose/organ [30]: 0.78
